The subject of series [1] is Liver microsomes. Nature of the series: Metabolic stability in human liver microsomes. It is filed as ADME, Microsome. A digest of the protocol: (§1)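 Human or rat liver microsomes incubated with compound for 15 min at 37 °C; result expressed as percent of intact compound remaining.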
Series [2] deals with Liver microsomes. Nature of the series: Metabolic stability in rat liver microsomes. It counts as ADME, Microsome. In a few lines:
as §1
A general note: Liver microsomes are a subcellular fraction often used to study metabolism.

Series [3] is described as follows: Cmax in rat at 10 mg/kg, po. It counts as ADME, organism-based. More on the design: dose 10 mg/kg, route oral. The note with it: in vivo. In a few lines:
(§2)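 Rats dosed orally at 10 mg/kg; compound given as the sodium salt where specified.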

A short description of series [4]: AUC (0 to 4 hrs) in rat at 10 mg/kg, po. It is filed as ADME, organism-based. More on the design: time < 4 hr, dose 10 mg/kg, route oral. The settings on record: plasma. A digest of the protocol: as §2
The nature of series [5]: Half life in rat at 10 mg/kg, iv and 10 mg/kg, po. It is filed as ADME, organism-based. The settings on record: in vivo. A digest of the protocol:
(§3)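 Rats dosed at 10 mg/kg iv and 10 mg/kg po, compound given as the sodium salt.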

The nature of series [6]: Total clearance in rat at 10 mg/kg, iv and 10 mg/kg, po. The settings on record: in vivo. It counts as ADME, organism-based. A digest of the protocol: as §3
Series [7] is described as follows: Volume of distribution at steady state in rat at 10 mg/kg, iv and 10 mg/kg, po. It counts as ADME, organism-based. The settings on record: in vivo, read-out: Vdss. In a few lines: as §3
The nature of series [8]: Oral bioavailability in rat at 10 mg/kg. The settings on record: in vivo. It counts as ADME, organism-based. In a few lines: as §2

One may read the Cmax as the peak of the concentration-time curve. Usually AUC(0-t) stands for the area under the concentration-time curve up to a stated or last time point. Lower therefore signals less exposure. As a reminder, the half-life is the time needed for the level to fall by half in the phase considered. A low value points to rapid decline. A word on the bioavailability: it is dose-corrected exposure relative to a reference, in per cent. Higher therefore signals good availability. For the compound `O=C([O-])CCc1ccc(Cn2cccn2)cc1OCCc1ccc2ccccc2c1.[Na+]`, the Stability in series [1] turned out to be 100%; in series [2] it was 73%. For the same compound, in series [3], the Cmax worked out at 8320 ng/mL. The same compound yielded an AUC(0-t) at 4 h in series [4] of 22900 ng·h/mL. In series [5], this compound had a half-life of 2.93 h. The compound further came in with a clearance in series [6] of 2.77 mL/min/kg. The Vd in series [7] is 0.538 L/kg. In series [8], this compound yielded a bioavailability of 53%.

Source of the values: ChEMBL document CHEMBL1152570, “Discovery of a series of acrylic acids and their derivatives as chemical leads for selective EP3 receptor antagonists” (Bioorg Med Chem, 2009).
